Molecules are shown by their SMILES. The source made the active and inactive calls. No cut-off for these calls is given here.

The species entered for test [1] is Mus musculus. Description: Agonistic activity by mouse acetic acid writhing test. The class given is functional. Background: In writhing tests, fewer writhes than in controls are read as antinociception.
Test [2] deals with Rattus norvegicus. Nature of the test: Antagonistic activity was measured by Rat tail-flick morphine antagonist procedure; IA is Inactive at highest dose tested (10 mg/Kg). The class given is functional, organism-based. The procedure, abridged:
(§1)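 Rat tail-flick test: the compound's ability to block analgesia from a fixed challenge dose of morphine was scored across a dose-response.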

Test [3] concerns Mus musculus. Nature of the test: Agonistic activity was measured by Mouse acetic acid writhing test; IA is Inactive at highest dose tested (10 mg/Kg). The test is classed as functional, organism-based.
The species entered for test [4] is Rattus norvegicus. Nature of the test: Antagonistic activity was measured by Rat tail-flick morphine antagonist procedure. The class given is functional. The procedure, abridged:
as §1

The species entered for test [5] is Rattus norvegicus. Nature of the test: Antagonistic activity was measured by Rat tail-flick morphine antagonist procedure; unable to achieve satisfactory dose response. The class given is functional, organism-based. The procedure, abridged:
as §1

As to `CCCCCC(=O)C1CC2C3Cc4ccc(OC)c5c4C2(CCN3C)C(O5)C1=O` (stereo not drawn), in the test filed under Mus musculus [1], the 50% effect level (ED50) was put at a dose of 4 mg/kg.

`CCCCC(=O)C1CC2C3Cc4ccc(OC)c5c4C2(CCN3CC2CC2)C(O5)C1=O` (stereo not drawn): in the test filed under Mus musculus [1], the median effective dose (ED50) – broadly, the midpoint of the dose-response relation – is above 10 mg/kg. For the same molecule, the AD50 result in the test on Rattus norvegicus [2] was “inactive”. On to `CC(C)(C)CC(=O)C1CC2C3Cc4ccc(O)c5c4C2(CCN3CC2CC2)C(O5)C1=O` (stereo not drawn), for which, in the test with Mus musculus [3], the ED50 entry was “inactive”. The AD50 in the test listed under Rattus norvegicus [4] was above 10 mg/kg. In turn, `COc1ccc2c3c1O[C@H]1C(=O)CC[C@H]4[C@@H](C2)N(C)CC[C@]314` [HYDROCODONE] displayed an ED50 in the test filed under Mus musculus [1] of 1.06 mg/kg. Still for that read-out and setting: next, `CN1CC[C@]23c4c5ccc(O)c4O[C@H]2[C@@H](O)C=C[C@H]3[C@H]1C5` [MORPHINE]: 0.79 mg/kg. For the molecule `CCCC(=O)C1CC2C3Cc4ccc(OC)c5c4C2(CCN3CC2CC2)C(O5)C1=O` (stereo not drawn), the ED50 in the test listed under Mus musculus [1] was determined as 2.8 mg/kg. The molecule also yielded an AD50 in the test listed under Rattus norvegicus [4] of 8.1 mg/kg. In the test listed under Mus musculus [1], `COc1ccc2c3c1OC1C(=O)C(C(C)=O)CC4C(C2)N(CC2CC2)CCC314` (stereo not drawn) came in with an ED50 above 10 mg/kg. Further, the AD50 in the test listed under Rattus norvegicus [4] was above 10 mg/kg. `COc1ccc2c3c1OC1C(=O)C(C(=O)c4ccccc4)CC4C(C2)N(CC2CC2)CCC314` (stereo not drawn) showed an AD50 in the test filed under Rattus norvegicus [4] of 8 mg/kg. As to `COc1ccc2c3c1OC1C(=O)CCC4C(C2)N(CC2CC2)CCC314` (stereo not drawn), it took a dose of 17 mg/kg to reach the 50% effect level in the test filed under Mus musculus [1] (ED50). Besides, the AD50 in the test filed under Rattus norvegicus [4] came to 3.4 mg/kg. In the case of `CC(C)C(=O)C1CC2C3Cc4ccc(O)c5c4C2(CCN3CC2CC2)C(O5)C1=O` (stereo not drawn), the AD50 in the test listed under Rattus norvegicus [4] was 0.81 mg/kg. Consider `CCCCCCC(=O)C1CC2C3Cc4ccc(OC)c5c4C2(CCN3CC2CC2)C(O5)C1=O.Cl` (stereo not drawn), for which the ED50 in the test filed under Mus musculus [1] was above 10 mg/kg. The molecule also showed an AD50 in the test filed under Rattus norvegicus [4] above 10 mg/kg. Take `CCCCCC(=O)C1CC2C3Cc4ccc(OC)c5c4C2(CCN3CC2CC2)C(O5)C1=O` (stereo not drawn): the AD50 entry in the test on Rattus norvegicus [2] was “inactive”.

In the test listed under Mus musculus [1], `CO[C@@]12CC[C@@]3(C[C@@H]1[C@](C)(O)C(C)(C)C)[C@H]1Cc4ccc(O)c5c4[C@@]3(CCN1CC1CC1)[C@H]2O5` [BUPRENORPHINE] came in with an ED50 of 0.13 mg/kg. Besides, the AD50 result in the test filed under Rattus norvegicus [5] is listed as “unable to achieve satisfactory dose response”.

For the molecule `COc1ccc2c3c1OC1C(=O)C(C(C)=O)CC4C(C2)N(C)CCC314` (stereo not drawn), the ED50 in the test listed under Mus musculus [1] amounted to 23.5 mg/kg.

For the molecule `CCCC(=O)C1CC2C3Cc4ccc(OC)c5c4C2(CCN3C)C(O5)C1=O` (stereo not drawn), the ED50 entry in the test with Mus musculus [3] is “inactive”. Turning to `O=C1CCC2C3Cc4ccc(O)c5c4C2(CCN3CC2CC2)C1O5` (stereo not drawn), the 50% effect level in the test filed under Mus musculus [1] (ED50) was put at a dose of 1.3 mg/kg. Besides, the AD50 in the test listed under Rattus norvegicus [4] was found to be 0.19 mg/kg. Turning to `COc1ccc2c3c1OC1C(=O)C(C(=O)c4ccc(F)cc4)CC4C(C2)N(CC2CC2)CCC314` (stereo not drawn), the ED50 entry in the test with Mus musculus [3] was “inactive”. Also, the AD50 in the test filed under Rattus norvegicus [4] was above 10 mg/kg. The corresponding values for `CCC(=O)C1CC2C3Cc4ccc(O)c5c4C2(CCN3CC2CC2)C(O5)C1=O` (stereo not drawn) are “inactive” and 0.52 mg/kg. The molecule `CC(=O)C1CC2C3Cc4ccc(O)c5c4C2(CCN3CC2CC2)C(O5)C1=O` (stereo not drawn) registered an ED50 in the test filed under Mus musculus [1] of 4 mg/kg. For the same molecule, in the test listed under Rattus norvegicus [4], the AD50 turned out to be 1.3 mg/kg. Molecule `CCCCCCC(=O)C1CC2C3Cc4ccc(O)c5c4C2(CCN3CC2CC2)C(O5)C1=O` (stereo not drawn) returned an ED50 in the test filed under Mus musculus [1] of 0.4 mg/kg. For the same molecule, in the test with Rattus norvegicus [2], the AD50 entry was “inactive”.

In the case of `CCCCCC(=O)C1CC2C3Cc4ccc(O)c5c4C2(CCN3CC2CC2)C(O5)C1=O` (stereo not drawn), the AD50 in the test filed under Rattus norvegicus [4] is 22 mg/kg. In the test filed under Mus musculus [1], `O=C(c1ccc(F)cc1)C1CC2C3Cc4ccc(O)c5c4C2(CCN3CC2CC2)C(O5)C1=O` (stereo not drawn) returned a median effective dose (ED50) above 10 mg/kg. Further, the AD50 in the test filed under Rattus norvegicus [4] was around 10 mg/kg. In the test filed under Rattus norvegicus [4], `COc1ccc2c3c1OC1C(=O)C(C(=O)C(C)C)CC4C(C2)N(CC2CC2)CCC314` (stereo not drawn) yielded an AD50 of 2.8 mg/kg. The molecule `CCCCC(=O)C1CC2C3Cc4ccc(O)c5c4C2(CCN3CC2CC2)C(O5)C1=O` (stereo not drawn) gave an AD50 in the test listed under Rattus norvegicus [4] of 3.3 mg/kg.

As for `CCCC(=O)C1CC2C3Cc4ccc(O)c5c4C2(CCN3CC2CC2)C(O5)C1=O` (stereo not drawn), the AD50 in the test listed under Rattus norvegicus [4] was found to be 2.6 mg/kg. As to `CN1CC[C@]23c4c5ccc(O)c4O[C@H]2C(=O)CC[C@H]3[C@H]1C5` [HYDROMORPHONE], in the test filed under Mus musculus [1], the ED50 was determined as 0.08 mg/kg. As for `O=C(c1ccccc1)C1CC2C3Cc4ccc(O)c5c4C2(CCN3CC2CC2)C(O5)C1=O` (stereo not drawn), the AD50 in the test listed under Rattus norvegicus [4] worked out at 0.24 mg/kg. In the case of `CCCC(=O)C1CC2C3Cc4ccc(O)c5c4C2(CCN3C)C(O5)C1=O` (stereo not drawn), the 50% effect level in the test listed under Mus musculus [1] (ED50) was put at a dose of 5.2 mg/kg. Consider `CCC(=O)C1CC2C3Cc4ccc(OC)c5c4C2(CCN3CC2CC2)C(O5)C1=O` (stereo not drawn), for which the ED50 in the test filed under Mus musculus [1] was above 10 mg/kg. For the same molecule, in the test filed under Rattus norvegicus [4], the AD50 was determined as 6.5 mg/kg.
